Assay results: article PMC11983213 (ACS Omega, 2025)
Converted amounts (≈) assume the structure as drawn.

What was measured:
[1] = system: SPC-1-A, Bcap37, and HepG2 cancer cells; conditions: via the mitochondrial apoptotic pathway; cited from earlier work
[2] = system: protein tyrosine kinases v-src and pp60src; conditions: cited from earlier work
[3] = system: breast and colon cancer cells; conditions: cited from earlier work
[4] = system: MDA-MB-231 breast cancer cell line; assay: MTT cytotoxicity assay on MDA-MB-231; format: cell-based; conditions: Homo sapiens, MDA-MB-231, 48 h
Method in brief: (§1)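 Cells held in RPMI-1640 or DMEM with 2 mM L-glutamine, 1% penicillin/streptomycin and 10% FBS at 37 °C, 5% CO2. Seeded in triplicate at 5000 cells per well, then treated next day with test extract or compound. After 48 h exposure, MTT reagent added for 3 h and signal read at 570 nm. IC50 estimated from the viability data.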

[5] = system: MCF-7 breast cancer cell line; assay: MTT cytotoxicity assay on MCF-7; format: cell-based; conditions: Homo sapiens, MCF7, 48 h
Method in brief: as §1

[6] = system: HepG2 liver cancer cell line; assay: MTT cytotoxicity assay on HepG2; format: cell-based; conditions: Homo sapiens, HepG2, 48 h
Method in brief: as §1

[7] = system: HSF normal cell line; assay: MTT cytotoxicity assay on HSF; format: cell-based; conditions: 48 h
Method in brief: as §1

[8] = system: breast cancer cells; conditions: cited from earlier work
[9] = system: gastric cancer cells; conditions: via PI3K/Akt/Snail pathway; cited from earlier work
[10] = system: pancreatic cancer cells; conditions: by blocking NF-κB activation; cited from earlier work
[11] = system: breast and bone cancers; conditions: cited from earlier work
[12] = system: breast and skin cancer cells; conditions: cancer versus normal cells; cited from earlier work

Structure (SMILES): O=C1c2ccccc2C(=O)c2cc(O)ccc21 [2-hydroxyanthraquinone]
- effect on cell growth [1]: arrested the growth
- inhibitory activity against protein tyrosine kinases [2]: exhibited inhibitory activity
- induction of apoptosis [3]: resulting in apoptosis via inhibiting antiapoptotic pathways

Structure (SMILES): COc1ccc2c(c1O)C(=O)c1ccccc1C2=O [2-methyl alizarin, 1-Hydroxy-2-methoxyanthracene-9,10-dione]
- IC50 [4]: 83 µg/mL (≈ 327 µM)
- IC50 [5]: 52.1 µg/mL (≈ 205 µM)
- IC50 [6]: 8.88 µg/mL (≈ 34.9 µM)
- IC50 [7]: 67 µg/mL (≈ 264 µM)

Structure (SMILES): COc1cccc2c1C(=O)c1c(O)c3c(c(O)c1C2=O)C[C@@](O)(C(=O)CO)C[C@@H]3O[C@H]1C[C@H](N)[C@H](O)[C@H](C)O1 [Doxorubicin, reference compound]
- IC50 [4]: 7.05 µg/mL (≈ 13 µM)
- IC50 [5]: 2.17 µg/mL (≈ 3.99 µM)
- IC50 [6]: 2.48 µg/mL (≈ 4.56 µM)

Structure (SMILES): COc1ccc(-c2cc(=O)c3c(O)cc(O)cc3o2)cc1 [acacetin]
- induction of cell death [8]: caused RIP1-dependent necroptotic death and prolonged ERK1/2 activation
- effect on invasion, migration and TGF-β1-induced EMT [9]: prevented gastric cancer cells from invasively migrating and developing TGF-β1-induced epithelial-to-mesenchymal transition

Structure (SMILES): CC(=O)Oc1ccc2c(c1OC(C)=O)C(=O)c1ccccc1C2=O [alizarin-1,2-diacetate, 1,2-Diacetoxyanthraquinone]
- IC50 [4]: 127 µg/mL (≈ 391 µM)
- IC50 [5]: 135 µg/mL (≈ 416 µM)
- IC50 [6]: ≥ 50 µg/mL
- IC50 [7]: 142 µg/mL (≈ 437 µM)

Structure (SMILES): CC(=O)Oc1ccc2c(c1O)C(=O)c1ccccc1C2=O [alizarin-2-acetate, 9,10-Dihydro-1-hydroxy-9,10-dioxoanthracen-2-yl Acetate]
- IC50 [4]: 157 µg/mL
- IC50 [5]: 120 µg/mL
- IC50 [6]: ≥ 50 µg/mL
- IC50 [7]: 151 µg/mL

Structure (SMILES): O=C1c2ccccc2C(=O)c2c1ccc(O)c2O [alizarin]
- effect on cell growth [10]: prevented pancreatic cancer cells from growing
- effect on breast and bone cancers [11]: impaired both breast and bone cancers by inducing cell cycle arrest in the S phase and inhibiting ERK phosphorylation
- IC50 [4]: 52.6 µg/mL (≈ 219 µM)
- IC50 [5]: 66.9 µg/mL (≈ 279 µM)
- IC50 [6]: 99.4 µg/mL (≈ 414 µM)
- IC50 [7]: 111 µg/mL (≈ 462 µM)

Structure (SMILES): O=C1c2ccccc2C(=O)c2c(O)c(O)cc(O)c21 [purpurin]
- IC50 [4]: 244 µg/mL (≈ 954 µM)
- IC50 [5]: 148 µg/mL (≈ 577 µM)
- IC50 [6]: 179 µg/mL (≈ 700 µM)
- IC50 [7]: 201 µg/mL (≈ 783 µM)

Structure (SMILES): O=C1c2ccccc2C(=O)c2c(O)cc(O)cc21 [xanthopurpurin]
- selective toxicity [12]: high selective toxicity toward breast and skin cancer cells at lower concentrations without inducing toxicity toward normal cells
